ChEMBL document CHEMBL4038314, “Synthetic Modification within the "RPRL" Region of Apelin Peptides: Impact on Cardiovascular Activity and Stability to Neprilysin and Plasma Degradation” (J Med Chem, 2017)
Calls of active or inactive are those of the source. No cut-off for these calls is given here. Starred links: 1 amine or outer side, 2 acyl side, 3 side chain; linkers in the order of their positions; H or OH if unused. Non-standard residues stand in square brackets, D forms with d. Residues, ends and D or L forms follow the SMILES beside them. Phe(4-Br) = N[C@@H](Cc1ccc(Br)cc1)C(=O)O; X1 = N=C(N)NCCCN(N[*:1])C(=O)[*:2]; azaLeu = CC(C)CN(N[*:1])C(=O)[*:2]; pGlu = O=C1CC[C@@H](C(=O)O)N1; Nle = CCCC[C@H](N)C(=O)O; Aib = CC(C)(N)C(=O)O

Assays:
Neprilysin [1] = biological target: T1, Neprilysin (Homo sapiens, UniProt P08473); test: Drug metabolism assessed as recombinant human NEP-medited peptide proteolysis at 1 mM up to 72 hrs by LC-MS analysis; format: ADME; conditions: 1000 µM
T1 sequence (P08473 whole entry): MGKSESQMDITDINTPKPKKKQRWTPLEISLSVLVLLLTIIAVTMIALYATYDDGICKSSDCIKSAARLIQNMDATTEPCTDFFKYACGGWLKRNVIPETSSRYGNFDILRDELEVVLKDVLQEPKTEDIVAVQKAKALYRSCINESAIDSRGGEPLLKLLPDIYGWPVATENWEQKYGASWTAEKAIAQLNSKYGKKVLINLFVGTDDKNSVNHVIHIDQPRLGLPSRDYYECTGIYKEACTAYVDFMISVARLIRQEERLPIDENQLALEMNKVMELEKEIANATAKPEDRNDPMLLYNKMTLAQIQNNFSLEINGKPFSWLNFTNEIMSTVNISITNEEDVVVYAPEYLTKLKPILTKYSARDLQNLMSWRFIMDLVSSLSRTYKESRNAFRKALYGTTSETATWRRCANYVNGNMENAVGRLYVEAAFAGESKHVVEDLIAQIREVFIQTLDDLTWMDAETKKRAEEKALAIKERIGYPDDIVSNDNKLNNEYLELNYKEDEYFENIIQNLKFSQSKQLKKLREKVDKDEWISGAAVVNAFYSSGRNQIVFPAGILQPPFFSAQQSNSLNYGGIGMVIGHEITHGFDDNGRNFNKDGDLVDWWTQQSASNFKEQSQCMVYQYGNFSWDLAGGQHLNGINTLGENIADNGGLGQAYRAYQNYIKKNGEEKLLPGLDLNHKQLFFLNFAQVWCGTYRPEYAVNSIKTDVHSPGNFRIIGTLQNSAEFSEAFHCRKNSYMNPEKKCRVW
Outline: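 Recombinant human NEP, 3.1 nM final in 100 mM Tris, 100 mM NaCl, 10 μM ZnCl2, pH 7.5, preincubated 10 min at 37 °C. Then 5 μL of 1 mM peptide stock and dansyl-YVG internal standard added; incubated at 37 °C for up to 72 h. Extracted-ion LC−MS ratio of parent to standard compared with 0 h and converted to percent cleaved.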

Mus musculus [2] = test: Cardiovascular activity in anesthetized mouse assessed as decrease in blood pressure at 1.4 uM/kg, iv relative to control; format: functional, organism-based
Outline: (§1)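 Mice under 1.5% isoflurane, body temperature held at 36 °C on a heating pad. Aorta cannulated via the right carotid artery with a 1.2F PV loop catheter to record arterial pressure and heart rate continuously. Peptide given systemically through the right internal jugular vein.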

Mus musculus [3] = test: Cardiovascular activity in anesthetized mouse assessed as increase in heart rate at 1.4 uM/kg, iv relative to control; format: functional, organism-based; outline: as §1
Neprilysin [4] = biological target: T1, Neprilysin; test: Drug degradation in human plasma assessed as NEP-mediated degradation by measuring amount of apelin remaining after 60 mins by RP-HPLC analysis; format: ADME; conditions: 1 h
Outline: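 Human plasma (20 μL) prewarmed to 37 °C, then 5 μL of 400 μM peptide added and incubated for set times; done in triplicate. Quenched with 10% aqueous TFA, dansyl-YVG internal standard added, and peptides recovered on a C18 spin column with 40% acetonitrile/0.1% TFA. Analysed by C18 RP-HPLC; peptide/standard peak-area ratio compared with the 0 min ratio.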

Neprilysin [5] = biological target: T1, Neprilysin; test: Inhibition of recombinant human NEP using pyr-1-apelin-13 as substrate assessed as peptide degradation at 1 mM preincubated for 10 mins followed by substrate addition measured after 72 hrs by LC-MS analysis; conditions: 1000 µM
Outline: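 Recombinant human NEP, 3.1 nM in Tris/NaCl/10 μM ZnCl2 buffer, pH 7.5, preincubated 10 min at 37 °C with 5 μL of 1 mM analogue stock (equimolar to substrate) plus dansyl-YVG standard. Then 5 μL of 1 mM pyr-1-apelin-13 added. Aliquots taken at 0, 1, 4, 24 and 72 h and analysed by LC−MS; duplicate per time point.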

Heart [6] = test: Cardioprotective activity against Langendorff isolated mouse heart ischemia-reperfusion model assessed as improvement in LVDP at 1 uM administered for 10 mins during start of 40 mins reperfusion period post 30 mins ischemic induction; format: functional, tissue-based
Outline: (§2)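 Mouse hearts (heparinized, isoflurane 1.5−2%) excised and Langendorff-perfused at constant 80 mmHg with modified Krebs−Henseleit buffer, 37 °C, 95% O2/5% CO2, pH 7.4. After 10 min baseline, 30 min global ischemia, then 40 min reperfusion. Peptide at 1 μM given for the first 10 min of reperfusion, with saline sham and native apelin-17 as controls. Left ventricular function recorded continuously.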

Heart [7] = test: Cardioprotective activity against Langendorff isolated mouse heart ischemia-reperfusion model assessed as minimum derivative change in diastolic pressure over time at 1 uM administered for 10 mins during start of 40 mins reperfusion period post 30 mins ischemic induction; format: functional, tissue-based; outline: as §2
Mus musculus [8] = test: Cardiotoxicity in anesthetized mouse assessed as induction of tachycardia at 1.4 uM/kg, iv relative to control; format: toxicity, organism-based; conditions: in vivo, 1.4 µmol/kg; outline: as §1
Heart [9] = test: Cardioprotective activity against Langendorff isolated mouse heart ischemia-reperfusion model assessed as maximum derivative change in systolic pressure over time at 1 uM administered for 10 mins during start of 40 mins reperfusion period post 30 mins ischemic induction; format: functional, tissue-based; outline: as §2
Heart [10] = test: Cardioprotective activity against Langendorff isolated mouse heart ischemia-reperfusion model assessed as improvement in RPP at 1 uM administered for 10 mins during start of 40 mins reperfusion period post 30 mins ischemic induction; format: functional, tissue-based; outline: as §2

SMILES | Drug metabolism (Neprilysin [1]) | Activity (Mus musculus [2]) | Activity (Mus musculus [3]) | Drug degradation (Neprilysin [4]) [%] | inhibition (INH) (Neprilysin [5]) | Activity (Heart [6]) | Activity (Heart [7]) | Activity (Mus musculus [8]) | Activity (Heart [9]) | Activity (Heart [10])
CCCC[C@H](NC(=O)[C@@H]1CCCN1C(=O)CNC(=O)[C@H](CCCCN)NC(=O)[C@H](Cc1c[nH]cn1)NC(=O)[C@H](CO)NC(=O)[C@H](CC(C)C)N(C)C(=O)[C@H](CCCNC(=N)N)NC(=O)[C@@H]1CCCN1C(=O)[C@H](CCCNC(=N)N)NC(=O)[C@@H]1CCC(=O)N1)C(=O)NC(C)(C)C(=O)N[C@@H](Cc1ccc(Br)cc1)C(=O)O | Metabolite_Notdetected | inactive | Active | 59 | Not Active |  |  |  |  | 
CCCC[C@H](NC(=O)[C@@H]1CCCN1C(=O)CNC(=O)[C@H](CCCCN)NC(=O)[C@H](Cc1c[nH]cn1)NC(=O)[C@H](CO)NC(=O)[C@](C)(CC(C)C)NC(=O)[C@H](CCCNC(=N)N)NC(=O)[C@@H]1CCCN1C(=O)[C@H](CCCNC(=N)N)NC(=O)[C@@H]1CCC(=O)N1)C(=O)NC(C)(C)C(=O)N[C@@H](Cc1ccc(Br)cc1)C(=O)O | Metabolite_Notdetected |  | Active | 38 | Not Active |  |  |  |  | 
CCCC[C@H](NC(=O)[C@@H]1CCCN1C(=O)CNC(=O)[C@H](CCCCN)NC(=O)[C@H](Cc1c[nH]cn1)NC(=O)[C@H](CO)NC(=O)N(CC(C)C)NC(=O)[C@H](CCCNC(=N)N)NC(=O)[C@@H]1CCCN1C(=O)[C@H](CCCNC(=N)N)NC(=O)[C@H](CCC(N)=O)NC(=O)[C@H](CCCNC(=N)N)NC(=O)[C@H](CCCNC(=N)N)NC(=O)[C@H](Cc1ccccc1)NC(=O)[C@@H](N)CCCCN)C(=O)NC(C)(C)C(=O)N[C@@H](Cc1ccc(Br)cc1)C(=O)O (H-KFRRQRPR[azaLeu]SHKGP[Nle][Aib][Phe(4-Br)]-OH) | Metabolite_Notdetected | Active |  | 68 | Not Active | Active | Active | Toxic | Active | Active
CCCC[C@H](NC(=O)[C@@H]1CCCN1C(=O)CNC(=O)[C@H](CCCCN)NC(=O)[C@H](Cc1c[nH]cn1)NC(=O)[C@H](CO)NC(=O)[C@H](CC(C)C)NC(=O)[C@H](CCCNC(=N)N)NC(=O)[C@@H]1CCCN1C(=O)[C@H](CCCNC(=N)N)NC(=O)[C@@H]1CCC(=O)N1)C(=O)NC(C)(C)C(=O)N[C@@H](Cc1ccc(Br)cc1)C(=O)O | Metabolite_Detected | inactive | inactive | 65 |  |  |  |  |  | 
CCCC[C@H](NC(=O)[C@@H]1CCCN1C(=O)CNC(=O)[C@H](CCCCN)NC(=O)[C@H](Cc1c[nH]cn1)NC(=O)[C@H](CO)NC(=O)[C@H](CC(C)C)NC(=O)N(CCCNC(=N)N)NC(=O)[C@@H]1CCCN1C(=O)[C@H](CCCNC(=N)N)NC(=O)[C@@H]1CCC(=O)N1)C(=O)NC(C)(C)C(=O)N[C@@H](Cc1ccc(Br)cc1)C(=O)O ([pGlu]RP[X1]LSHKGP[Nle][Aib][Phe(4-Br)]-OH) | Metabolite_Notdetected |  | Active | 57 | Not Active |  |  |  |  | 
